# High-throughput results as filed in PubChem.
# TRPC6 act: activators of mouse TRPC6 channel; Q61143; HEK293-TRPC6 membrane potential dye fluorescence; hits give high values; B-score at 10 µM; 310,000 tested, 0.13% active; AID 2550;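 active = B-score of the integrated fluorescence ratio above library mean plus 3 SD, and starting fluorescence ratio within library mean plus 5 SD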;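 also: higher score means more depolarization so channel activation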
# Target sequence (Q61143 whole entry, looked up): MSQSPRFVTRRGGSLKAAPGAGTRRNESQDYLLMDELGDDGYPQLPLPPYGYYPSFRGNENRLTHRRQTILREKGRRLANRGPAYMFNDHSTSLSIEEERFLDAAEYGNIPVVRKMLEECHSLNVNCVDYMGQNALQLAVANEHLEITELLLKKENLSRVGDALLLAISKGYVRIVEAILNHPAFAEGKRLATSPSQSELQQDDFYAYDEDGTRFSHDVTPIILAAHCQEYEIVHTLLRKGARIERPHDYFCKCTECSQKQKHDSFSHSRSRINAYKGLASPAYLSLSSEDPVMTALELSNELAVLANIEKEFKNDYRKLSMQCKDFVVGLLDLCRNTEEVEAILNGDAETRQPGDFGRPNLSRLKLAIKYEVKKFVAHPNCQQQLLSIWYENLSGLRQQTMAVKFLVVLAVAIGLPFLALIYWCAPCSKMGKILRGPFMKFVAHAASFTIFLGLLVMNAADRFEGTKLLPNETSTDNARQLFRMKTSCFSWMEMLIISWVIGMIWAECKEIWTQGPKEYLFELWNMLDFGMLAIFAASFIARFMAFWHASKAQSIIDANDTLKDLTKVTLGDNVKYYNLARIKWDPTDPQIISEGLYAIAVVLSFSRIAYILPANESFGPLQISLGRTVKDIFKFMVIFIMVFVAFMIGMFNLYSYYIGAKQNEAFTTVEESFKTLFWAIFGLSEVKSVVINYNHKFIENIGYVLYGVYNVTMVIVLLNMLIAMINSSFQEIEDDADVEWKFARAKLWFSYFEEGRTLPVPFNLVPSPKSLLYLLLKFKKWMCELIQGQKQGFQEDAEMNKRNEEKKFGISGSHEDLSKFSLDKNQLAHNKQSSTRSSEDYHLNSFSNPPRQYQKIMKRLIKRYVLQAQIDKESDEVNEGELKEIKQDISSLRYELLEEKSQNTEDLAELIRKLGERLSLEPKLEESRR
# TRPC4 potent: allosteric potentiators of mouse TRPC4 channel. Q9QUQ5. HEK293 TRPC4beta/mu-opioid, DAMGO EC20, Fluo-4 Ca2+ flux; hits give high values. 310,000 tested, 0.42% active. B-score at 10 µM;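 active = B-score of calcium response area above 5 SD of library B-scores, with initial fluorescence ratio within 5 SD of library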;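 also: B-score of integrated fluorescence ratio over time as area under calcium response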
# TRPC4 agonist: opens the mouse TRPC4 cation channel; Q9QUQ5; HEK293 TRPC4beta/mu-opioid, Fluo4 calcium fluorescence; hits give high values; B-score at 10 µM; 310,000 tested, 0.49% active; AID 2237;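 active = B-score above 5 SD of library B-scores, and initial fluorescence ratio not above library mean plus 5 SD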;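 also: positive B-score marks a calcium rise read as TRPC4 activation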
#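 system = HEK293 cells stably co-expressing mouse TRPC4beta and mu-opioid receptor | schedule = Fluo4 dye loading 45 min at room temperature, 110 s recording | measure = B-scored integrated calcium fluorescence ratio | signal = Fluo4 calcium-sensitive dye fluorescence, kinetic, 1 Hz baseline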
# Yeast superoxide: yeast age-related superoxide inhibition as caloric restriction mimetic | 330,000 tested, 0.18% active | superoxide response (% of plate mean), % at 10 µM | AID 2690 | S. cerevisiae aged cells, superoxide DHE fluorescence; hits give low values;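 active = superoxide response under a set limit, about three screen SD below normal, cut at about 65% in these data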;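 also: yeast aged for seven days with compound at 30 °C before DHE staining; 100% = average MFI of all compound-treated wells on the plate with controls excluded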
# TRPC4 block: blocks the mouse TRPC4 cation channel. Q9QUQ5. HEK293 TRPC4beta/mu-opioid, DAMGO-evoked Fluo4 calcium flux; hits give low values. B-score at 10 µM. 300,000 tested, 0.39% active. AID 2247;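 active = B-score over 3 SD under the library average, no early fluorescence shift, positive overall ratio signal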
#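 material = TRPC4beta/mu-opioid receptor HEK293 cell line | probe or stimulus = sequential submaximal and maximal DAMGO stimulation | compound dosing = one concentration per compound | measured by = Fluo4 Ca2+ flux fluorescence | evaluation = integrated fluorescence ratio relative to baseline, converted to per-well B score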
# TRPC6 inh: mouse TRPC6 channel inhibition; Q61143; HEK293-TRPC6, membrane potential dye, ACh-evoked depolarization; hits give low values; B-score at 10 µM; 310,000 tested, 1.1% active;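 active = B-score under library mean minus 3 SD, initial fluorescence not abnormally high, positive integrated signal ratio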;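 also: B-score derived from integrated fluorescence ratio over the kinetic read; more negative B-score means stronger inhibition of depolarization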
# TRPC4 spec 2: second check of whether TRPC6 inhibitors also affect mouse TRPC4. shares compounds with TRPC6 inh. HEK293 TRPC4/MOR, membrane potential dye fluorescence; channel activated by saturating DAMGO dose. inhibition, % at 10 µM. 920 tested, 42% active. AID 2776;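 active = compounds whose fluorescence signal differed from control wells by over 3 SD, either direction, in both duplicate plates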
# TRPC4 spec: mouse TRPC4 off-target activity of TRPC6 inhibitors; HEK293 TRPC4/mu-opioid, membrane potential fluorescence; 920 tested, 61% active; shares compounds with TRPC6 inh; activity change, negative = inhibition, % at 10 µM; AID 2777;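 active = rise or fall in signal beyond 3 SD of buffer-only wells in both replicate plates, either sign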;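 also: integrated kinetic ratio of fluorescence range over baseline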
# HEK293 MPD ctr 2-1: second check of TRPC6 inhibitor effects in parental HEK293 cells. shares compounds with TRPC6 inh. parental HEK293 membrane potential dye fluorescence; maximal acetylcholine challenge after compound addition. signal change vs control, % at 10 µM. 920 tested, 31% active;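 active = membrane potential signal moving either way by over 3 SD of the maximum-effect control, in both duplicate plates, meaning non-specific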
# HEK293 MPD ctr-1: parental HEK293 nonspecific activity of TRPC6 inhibitors; shares compounds with TRPC6 inh; parental HEK293 membrane potential dye fluorescence; membrane potential signal change, % at 10 µM; 920 tested, 60% active; AID 2780;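 active = membrane potential signal shifting up or down by more than 3 SD of buffer-only wells, on both duplicate plates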
# HEK293 MPD ctr-2: parental HEK293 nonspecific activity of TRPC6 modulators; membrane potential signal change, % at 10 µM; AID 488924; membrane potential dye fluorescence; shares compounds with TRPC6 inh; 2,400 tested, 51% active;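 active = membrane potential signal moves up or down beyond 5 SD from buffer-only wells, on both duplicate plates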
# HEK293 MPD ctr 2-2: second counter-screen for TRPC6 modulators: effect in parental HEK293 cells | shares compounds with TRPC6 inh | membrane potential dye fluorescence; after compound, maximal acetylcholine stimulation | inhibition, % at 10 µM | 2,400 tested, 14% active;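 active = membrane potential signal drops by more than 5 SD from the mean control signal, in both duplicate plates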;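 also: plate controls were acetylcholine ECmax control wells for no effect and buffer only wells for full effect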
# TRPC4/MOR mod: tests whether TRPC6 modulators also affect mouse TRPC4; shares compounds with TRPC6 inh; HEK293 TRPC4/mu-opioid, membrane potential fluorescence; percent change from control (negative = decrease, positive = increase), % at 10 µM; 2,400 tested, 69% active; AID 488927;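 active = membrane potential signal moved up or down beyond 5 SD of buffer control wells, in both duplicate plates, actives on both sides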;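 also: plate controls were assay buffer wells for no effect and DAMGO maximal-effect wells for full effect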
# TRPC4/MOR inh 2: second selectivity test of TRPC6 modulators against mouse TRPC4; shares compounds with TRPC6 inh; HEK293 TRPC4/mu-opioid, membrane potential dye fluorescence; stimulated with maximal-effect DAMGO; inhibition, % at 10 µM; 2,400 tested, 55% active; AID 488928;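 active = drop in membrane potential signal beyond 5 SD of the control wells in both duplicate plates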;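 also: TRPC4 counter screen for TRPC6 hits run under conditions tuned for TRPC6 not TRPC4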
# TRPC6 block conf: mouse TRPC6 inhibitor confirmation | shares compounds with TRPC6 inh | HEK293-TRPC6, membrane potential dye, ACh-evoked depolarization | 3,300 tested, 43% active | inhibition, % at 10 µM;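 active = fluorescence ratio falls more than 5 SD below the full-stimulation control mean, in both duplicate runs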;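 also: integrated fluorescence ratio of peak minus minimum over baseline after agonist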
# TRPC6 act confirm: confirmation of mouse TRPC6 activators | shares compounds with TRPC6 inh | HEK293-TRPC6 membrane potential dye fluorescence, FDSS | activation, % at 10 µM | 2,800 tested, 11% active | AID 488961;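 active = ratio signal rise beyond 5 SD above unstimulated control wells' mean, seen in both duplicate runs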;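 also: plate controls were buffer EC0 wells for no effect and acetylcholine ECmax response for full effect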
# * marks the source's active call; other numbers are inactive results; i = inactive; · = no result given; + = active, no number. Sampled rows, rich in hits. Any-hit rate of the full collection: about 2.3%.
SMILES,TRPC6 act,TRPC4 potent,TRPC4 agonist,Yeast superoxide,TRPC4 block,TRPC6 inh,TRPC4 spec 2,TRPC4 spec,HEK293 MPD ctr 2-1,HEK293 MPD ctr-1,TRPC6 block conf,TRPC6 act confirm,others
COc1cc(C(=O)OC2C[C@H]3CC[C@@H](C2)N3C)ccc1O (some centres not stated),i,i,i,104,i,i,·,·,·,·,·,·,
Clc1ccccc1CN1CCNCC1,i,i,i,111,i,i,·,·,·,·,·,·,
COc1ccc(CCNCc2c(OC)ccc3ccccc23)cc1,i,i,i,102,i,-7*,69%*,47%*,i,24%*,65%*,·,
N#CC(C#N)=C(C#N)c1ccc(Nc2ccccc2)cc1,i,i,i,83,i,-8.5*,i,-10%*,i,i,i,i,
CC1CN(c2ccc([N+](=O)[O-])c(N3CCCCC3)c2)CCN1 (configuration not stated),i,i,i,125,i,-5.3*,·,·,·,·,i,i,HEK293 MPD ctr-2=i;HEK293 MPD ctr 2-2=i;TRPC4/MOR mod=-10%*;TRPC4/MOR inh 2=i
CC(=O)N1CN2CN(C1)CN(C(C)=O)C2,i,i,i,95,i,i,·,·,·,·,·,·,
Cc1ccc2c(c1)[C@@H]1CN(C)CC[C@@H]1N2C(=O)Nc1cccc(C(F)(F)F)c1,i,i,i,97,i,-5.9*,·,·,·,·,i,i,HEK293 MPD ctr-2=i;HEK293 MPD ctr 2-2=i;TRPC4/MOR mod=-14%*;TRPC4/MOR inh 2=47%*
CC(Cc1ccccc1Sc1ccccc1)N(C)C (configuration not stated),i,i,i,100,i,i,·,·,·,·,·,·,
Nc1c([N+](=O)[O-])cc(F)c(N2CCNCC2)c1Br,i,23*,i,93,i,-5.9*,·,·,·,·,39%*,i,HEK293 MPD ctr-2=-128%*;HEK293 MPD ctr 2-2=i;TRPC4/MOR mod=-22%*;TRPC4/MOR inh 2=34%*
Cc1ccccc1-n1c(C)cc(/C=C2/C(=O)NC(=O)N(Cc3ccco3)C2=O)c1C,i,i,i,96,-6*,i,·,·,·,·,·,·,
Cc1ccc(C2=NCC(=O)Nc3ccc(Br)cc32)cc1,i,i,i,110,i,i,·,·,·,·,·,·,
Cn1c(=O)n(C)c2cc([N+](=O)[O-])c(N3CCNCC3)cc21,i,i,i,104,i,-6.3*,·,·,·,·,52%*,i,HEK293 MPD ctr-2=-276%*;HEK293 MPD ctr 2-2=70%*;TRPC4/MOR mod=-46%*;TRPC4/MOR inh 2=54%*
CN1CCN(c2ccc(S(C)(=O)=O)cc2[N+](=O)[O-])CC1,i,i,i,105,i,i,·,·,·,·,·,·,
Cc1nc2c(-c3ccc(F)cc3)c(C)nn2c(C)c1CCC(=O)N1CCC2(CC1)OCCO2,i,i,i,115,i,i,·,·,·,·,·,·,
Cc1ccc(Cc2c(C)nc3nc(SCC(=O)N4CCC5(CC4)OCCO5)nn3c2C)cc1,13*,i,i,107,i,-11*,·,·,·,·,46%*,152%*,HEK293 MPD ctr-2=184%*;HEK293 MPD ctr 2-2=i;TRPC4/MOR mod=32%*;TRPC4/MOR inh 2=38%*
CN1CCN(c2c(F)cc([N+](=O)[O-])c(N)c2Br)CC1,i,i,i,113,i,i,·,·,·,·,·,·,
c1ccc2c(c1)OCC(C1=NCCN1)O2 (configuration not stated),i,i,i,114,i,i,·,·,·,·,·,·,
CCC(C)/C=C(C)/C=C/C1=CC2=C(Cl)C(=O)C(C)(OC(C)=O)C(=O)C2=CO1 (configuration not stated),i,i,i,122,i,-6.5*,·,·,·,·,88%*,i,HEK293 MPD ctr-2=-84%*;HEK293 MPD ctr 2-2=69%*;TRPC4/MOR mod=-22%*;TRPC4/MOR inh 2=93%*
O=C(Cn1ccc2ccccc2c1=O)NCC(=O)N1CCC2(CC1)OCCO2,i,i,i,99,i,i,·,·,·,·,·,·,
O=C(CCCCCn1c(=S)[nH]c2ccccc2c1=O)N1CCC2(CC1)OCCO2,i,i,i,96,i,i,·,·,·,·,·,·,
c1cc2c(cc1CN1CCNCC1)OCO2,i,i,i,81,i,i,·,·,·,·,·,·,
CCCN1CCc2cccc3c2[C@H]1Cc1ccc(O)c(O)c1-3,i,i,i,33*,i,-5.6*,·,·,·,·,i,i,HEK293 MPD ctr-2=i;HEK293 MPD ctr 2-2=i;TRPC4/MOR mod=i;TRPC4/MOR inh 2=37%*
CCN(CCO)c1ccc(N=Cc2c(O)n(C)c(=S)[nH]c2=O)cc1,23*,i,i,99,i,-7.5*,·,·,·,·,36%*,54%*,HEK293 MPD ctr-2=162%*;HEK293 MPD ctr 2-2=i;TRPC4/MOR mod=26%*;TRPC4/MOR inh 2=i
Cc1ccc(-c2cc(-c3ccc(C)cc3)[n+](-c3ccc(C(=O)O)cc3)c(-c3ccc(C)cc3)c2)cc1,i,i,i,111,i,i,·,·,·,·,·,·,
